Measured values as given in ChEMBL document CHEMBL1671665, “Effect of beta-1,6-glucan inhibitors on the invasion process of Candida albicans: potential mechanism of their in vivo efficacy” (Antimicrob Agents Chemother, 2009).
Converted amounts (≈) assume the structure as drawn. The source made the active and inactive calls. The calls are words filed in the database; no cut-off is given here.

Assays:
Candida albicans [1] = assay: Antifungal activity against Candida albicans ATCC 24433 by microdilution method; format: functional
In short: (§1)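 Broth microdilution per NCCLS M27-A2 in MOPS-buffered RPMI with Alamar Blue, incubated at 30°C. Starting inoculum 1 × 10³ to 3 × 10⁴ cells/ml. End point MIC-2: 50% reduction in A570 against drug-free control. Duplicate runs, repeated on another day if they disagreed.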

Candida albicans [2] = assay: Antifungal activity against Candida albicans ATCC 90028 by microdilution method; format: functional; in short: as §1
Nakaseomyces glabratus [3] = assay: Antifungal activity against Candida glabrata ATCC 48435 by microdilution method; format: functional; in short: as §1
Pichia kudriavzevii [4] = assay: Antifungal activity against Candida krusei ATCC 44507 by microdilution method; format: functional; in short: as §1
Candida albicans [5] = assay: Antifungal activity against Candida albicans ATCC 24433 in RPMI media by microdilution method; format: functional; in short: as §1
Candida albicans [6] = assay: Antifungal activity against Candida albicans ATCC 24433 in MEM media by microdilution method; format: functional
In short: (§2)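 Broth microdilution per NCCLS at 30°C, inoculum 1 × 10³ to 3 × 10⁴ cells/ml. Medium was MEM, SDB, YNB, Spider or Lee's, all without Alamar Blue. End point MIC-2: 50% drop in OD600 against drug-free control. RPMI run used MOPS-buffered RPMI with Alamar Blue read at 570 nm. Duplicates.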

Candida albicans [7] = assay: Antifungal activity against Candida albicans ATCC 24433 in SDB media by microdilution method; format: functional; in short: as §2
Candida albicans [8] = assay: Antifungal activity against Candida albicans ATCC 24433 in YNB media by microdilution method; format: functional; in short: as §2
Candida albicans [9] = assay: Antifungal activity against Candida albicans ATCC 24433 in Lee's media by microdilution method; format: functional; in short: as §2
Candida albicans [10] = assay: Antifungal activity against Candida albicans ATCC 24433 in Spider media by microdilution method; format: functional; in short: as §2
[11] = Cmax in Slc::ddY mouse at 10 mg/kg, po tid administered 1 hr post infection for 1 day; format: ADME, organism-based; parameters: dose 10 mg/kg, route oral; settings: in vivo
[12] = Half life in Slc::ddY mouse at 10 mg/kg, po tid administered 1 hr post infection for 1 day; format: ADME, organism-based; parameters: dose 10 mg/kg, route oral; settings: in vivo
Nakaseomyces glabratus [13] = assay: Antifungal activity against Candida glabrata ATCC 48435 infected in Slc::ddY mouse assessed as survival rate at 3.3 mg/kg, po tid administered 1 hr post infection for 1 day measured on day 14; format: functional
In short: (§3)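 Five-week-old female Slc:ddY mice, made neutropenic with cyclophosphamide 200 mg/kg ip 4 days before and 1 day after infection. SDA-grown cells in 0.1% Tween 80 saline were injected into the tail vein: C. albicans 2.6 × 10⁴ cells, C. glabrata 2.4 × 10⁸ cells. Oral dosing at 1, 4 and 7 h post-infection. Controls got 5% glucose with 1% lactic acid. 10 mice/group; mortality followed 14 or 30 days.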

Nakaseomyces glabratus [14] = assay: Antifungal activity against Candida glabrata ATCC 48435 infected in Slc::ddY mouse assessed as survival rate at 10 mg/kg, po tid administered 1 hr post infection for 1 day measured on day 14; format: functional; in short: as §3
Candida albicans [15] = assay: Inhibition of beta-1.6-glucan synthesis in Candida albicans ATCC 90028 assessed as [14C] glucose incorporation after 3 hrs; format: functional, organism-based
In short: (§4)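 Exponential cells suspended in RPMI 1640 (A595 about 0.6) with drug and [14C]glucose, 3 h at 30°C with occasional shaking. Cells extracted with 3% NaOH at 80°C for 1 h; mannan precipitated with Fehling's reagent. Insoluble fraction digested overnight with Zymolyase to separate β-1,6-glucan. Percent change in incorporated radioactivity against control.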

Nakaseomyces glabratus [16] = assay: Inhibition of beta-1.6-glucan synthesis in Candida glabrata ATCC 48435 assessed as [14C] glucose incorporation after 3 hrs; format: functional, organism-based; in short: as §4
Pichia kudriavzevii [17] = assay: Inhibition of beta-1.6-glucan synthesis in Candida krusei ATCC 44507 assessed as [14C] glucose incorporation after 3 hrs; format: functional, organism-based; in short: as §4
Candida albicans [18] = assay: Inhibition of beta-1.6-glucan synthesis in Candida albicans ATCC 90028 assessed as [14C] glucose incorporation at 0.063 ug/ml after 3 hrs; format: functional, organism-based; in short: as §4
Candida albicans [19] = assay: Antifungal activity against Candida albicans ATCC 90028 assessed as degradation of mannan layer of the cell wall at 1 ug/ml after 6 hrs using fluorescein-conjugated concanavalin A stain by fluorescent microscopy; format: functional, organism-based
In short: (§5)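 Budding yeast at 1 × 10³ cells/ml exposed to drug in MOPS-buffered RPMI for 6 h with shaking (legend gives 30°C). Cells fixed in 3% glutaraldehyde/0.1 M phosphate for 2 h. For mannan: stained 30 min with 10 μg/ml fluorescein–concanavalin A, fluorescence microscopy. For TEM: 2% OsO4 postfix, Spurr's resin, uranyl acetate/lead citrate stained sections.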

Candida albicans [20] = assay: Antifungal activity against Candida albicans ATCC 90028 assessed as degradation of mannan layer of the cell wall at >0.25 ug/ml after 6 hrs using fluorescein-conjugated concanavalin A stain by fluorescent microscopy; format: functional, organism-based; in short: as §5
Candida albicans [21] = assay: Antifungal activity against Candida albicans ATCC 90028 assessed as inhibition of adherence of fungal cell to human A549 cells; format: functional, organism-based
In short: (§6)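 Yeast pretreated with drug in MOPS-buffered RPMI at 30°C overnight without shaking. 100 or 200 cells in DPBS overlaid on confluent A549 monolayers (DMEM/10% FBS), 45 min at 37°C, 5% CO2. Washed, covered with SDA, colonies counted after 48 h at 30°C. Percent reduction of adherence; triplicate, mean ± SD.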

Nakaseomyces glabratus [22] = assay: Antifungal activity against Candida glabrata ATCC 48435 assessed as inhibition of adherence of fungal cell to human A549 cells; format: functional, organism-based; in short: as §6
Pichia kudriavzevii [23] = assay: Antifungal activity against Candida krusei ATCC 44507 assessed as inhibition of adherence of fungal cell to human A549 cells; format: functional, organism-based; in short: as §6
Candida albicans [24] = assay: Antifungal activity against Candida albicans ATCC 90028 assessed as inhibition of hyphal elongation at 0.25 ug/ml in Lee's medium using crystal violet stain by light microscopy; format: functional, organism-based
Candida albicans [25] = assay: Antifungal activity against Candida albicans ATCC 90028 assessed as inhibition of hyphal elongation at 0.25 ug/ml in HFM-7 medium using crystal violet stain by light microscopy; format: functional, organism-based
Candida albicans [26] = assay: Antifungal activity against Candida albicans ATCC 90028 assessed as inhibition of hyphal elongation at 0.25 ug/ml in Spider medium using crystal violet stain by light microscopy; format: functional, organism-based
Candida albicans [27] = assay: Antifungal activity against Candida albicans ATCC 90028 infected in reconstituted human vaginal epithelium tissue assessed as inhibition of fungal cell invasion in to the tissue at 0.25 ug/ml using […] and methylene blue stain by light microscopy; format: functional, organism-based
In short: (§7)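 RHVE (A431 keratinocytes) infected with 2 × 10⁶ ATCC 90028 cells that had been pretreated with drug. Drug also added to the maintenance medium. After 24 h at 37°C, 5% CO2, tissue fixed in formaldehyde; semithin sections stained with […]/methylene blue and examined by light microscopy.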

Candida albicans [28] = assay: Antifungal activity against Candida albicans ATCC 90028 infected in reconstituted human vaginal epithelium tissue assessed as inhibition of fungal cell invasion in to the tissue at 1 ug/ml using […] and methylene blue stain by light microscopy; format: functional, organism-based; in short: as §7
Saccharomyces cerevisiae [29] = assay: Antifungal activity against Saccharomyces cerevisiae AY-10c expressing ScKRE6 gene by microdilution method; format: functional
Saccharomyces cerevisiae [30] = assay: Antifungal activity against Saccharomyces cerevisiae CY-1a expressing ScKRE6 gene by microdilution method; format: functional
Saccharomyces cerevisiae [31] = assay: Antifungal activity against Saccharomyces cerevisiae CY-3a expressing ScKRE6-CaSKN2 gene by microdilution method; format: functional
Saccharomyces cerevisiae [32] = assay: Antifungal activity against Saccharomyces cerevisiae CY-4a expressing ScKRE6-CaKRE6 gene by microdilution method; format: functional
Saccharomyces cerevisiae [33] = assay: Antifungal activity against Saccharomyces cerevisiae CY-5a expressing ScKRE6-CaSKN1 gene by microdilution method; format: functional
Candida albicans [34] = assay: Antifungal activity against Candida albicans ATCC 90028 infected in Slc::ddY mouse assessed as survival rate at 10 mg/kg, po tid administered 1 hr post infection for 1 day measured on day 30; settings: ATCC 90028, po
Candida albicans [35] = assay: Antifungal activity against Candida albicans ATCC 90028 assessed as absence of outer layer of the cell wall at 1 ug/ml after 6 hrs by TEM; format: functional, organism-based; in short: as §5

| Compound | MIC (Candida albicans [1]) | MIC (Candida albicans [2]) | MIC (Nakaseomyces glabratus [3]) | MIC (Pichia kudriavzevii [4]) | MIC (Candida albicans [5]) | MIC (Candida albicans [6]) | MIC (Candida albicans [7]) | MIC (Candida albicans [8]) | MIC (Candida albicans [9]) | MIC (Candida albicans [10]) | MIC (Saccharomyces cerevisiae [29]) | MIC (Saccharomyces cerevisiae [30]) | MIC (Saccharomyces cerevisiae [31]) | MIC (Saccharomyces cerevisiae [32]) | MIC (Saccharomyces cerevisiae [33]) | further results |
| --- | --- | --- | --- | --- | --- | --- | --- | --- | --- | --- | --- | --- | --- | --- | --- | --- |
| Cc1c(-c2ccccc2)c(N2CC[C@H](N(C)C)C2)n2c(nc3ncccc32)c1C#N | > 32 mg/L | > 32 mg/L | 0.125 mg/L (≈ 0.315 µM) | 0.5 mg/L (≈ 1.26 µM) | > 16 mg/L | > 16 mg/L | 4 mg/L (≈ 10.1 µM) | 16 mg/L (≈ 40.4 µM) | 0.125 mg/L (≈ 0.315 µM) | 0.125 mg/L (≈ 0.315 µM) | 0.25 mg/L (≈ 0.631 µM) | 0.5 mg/L (≈ 1.26 µM) | 0.25 mg/L (≈ 0.631 µM) | 0.25 mg/L (≈ 0.631 µM) | 0.25 mg/L (≈ 0.631 µM) | Cmax [11]: 0.71 µg/mL; half-life [12]: 4.4 h; survival at 3.3 mg/kg (Nakaseomyces glabratus [13]): 90%; survival at 10 mg/kg (Nakaseomyces glabratus [14]): 100%; inhibition (Candida albicans [15]): Active; inhibition (Nakaseomyces glabratus [16]): Active; inhibition (Pichia kudriavzevii [17]): Active; inhibition (Candida albicans [18]): Active; Activity (Candida albicans [19]): Active; Activity (Candida albicans [20]): Active; Activity (Candida albicans [21]): Active; Activity (Nakaseomyces glabratus [22]): Active; Activity (Pichia kudriavzevii [23]): Active; Activity (Candida albicans [24]): Active; Activity (Candida albicans [25]): Active; Activity (Candida albicans [26]): Active; Activity (Candida albicans [27]): Active; Activity (Candida albicans [28]): Active; survival at 10 mg/kg (Candida albicans [34]): 50% |
| CCc1c(C)c(C#N)c2nc3ccccc3n2c1NCCN(CC)CC | 8 mg/L (≈ 22.9 µM) | 16 mg/L (≈ 45.8 µM) | 1 mg/L (≈ 2.86 µM) | 16 mg/L (≈ 45.8 µM) | – | – | – | – | – | – | 8 mg/L (≈ 22.9 µM) | 8 mg/L (≈ 22.9 µM) | 8 mg/L (≈ 22.9 µM) | 16 mg/L (≈ 45.8 µM) | 16 mg/L (≈ 45.8 µM) | – |
| Cc1c(-c2ccccc2)c(N2CC[C@H](N(C)C)C2)n2c(nc3ccccc32)c1C#N | > 32 mg/L | > 32 mg/L | 0.016 mg/L (≈ 0.0405 µM) | 0.25 mg/L (≈ 0.632 µM) | > 16 mg/L | > 16 mg/L | 2 mg/L (≈ 5.06 µM) | 16 mg/L (≈ 40.5 µM) | 0.125 mg/L (≈ 0.316 µM) | 0.063 mg/L (≈ 0.159 µM) | 0.125 mg/L (≈ 0.316 µM) | 0.125 mg/L (≈ 0.316 µM) | 0.125 mg/L (≈ 0.316 µM) | 0.125 mg/L (≈ 0.316 µM) | 0.25 mg/L (≈ 0.632 µM) | Activity (Candida albicans [35]): Active |
